Experimental data published in ChEMBL document CHEMBL5058577, “EUbOPEN Chemogenomics Library 2 (Multiplex)” (2022).

System: Fibroblast
Test: Multiplex assay against human fibroblast
Type: toxicity, cell-based
How it was run: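 Cells were classed with CellPathfinder machine-learning gating, first as Hoechst high-intensity objects or normal cells, then (normal cells) as healthy, pyknosed or fragmented nuclei, and finally (pyknosed cells) as mitotic or apoptotic. Staining of live cells at seeding used Hoechst33342, BioTracker Green Microtubule Cytoskeleton Dye, MitoTracker Red and Annexin V Alexa Fluor 680, with imaging on a CQ1 microscope at 37°C and 5% CO2 after compound addition. Tubulin, mitochondrial-mass and membrane-permeability phenotypes are per cents of healthy-nucleus cells.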

[1] = 12 h, 1 µM, compound concentration 1 uM, replicate 1
[2] = 12 h, 1 µM, compound concentration 1 uM, replicate 2
[3] = 12 h, 10 µM, compound concentration 10 uM, replicate 1
[4] = 12 h, 10 µM, compound concentration 10 uM, replicate 2
[5] = 24 h, 1 µM, compound concentration 1 uM, replicate 1
[6] = 24 h, 1 µM, compound concentration 1 uM, replicate 2
[7] = 24 h, 10 µM, compound concentration 10 uM, replicate 1
[8] = 24 h, 10 µM, compound concentration 10 uM, replicate 2
[9] = 48 h, 1 µM, compound concentration 1 uM, replicate 1
[10] = 48 h, 1 µM, compound concentration 1 uM, replicate 2
[11] = 48 h, 10 µM, compound concentration 10 uM, replicate 1
[12] = 48 h, 10 µM, compound concentration 10 uM, replicate 2

Structure (SMILES): Cc1cc(-c2ccc3c(c2)CC[C@H]3N2CC3(CCN(C(=O)Cc4cn5cc(C)sc5n4)CC3)C2)ncn1 [PF-5190457]
- Population Apoptotic (%) [1]: 29%
- Population Fragmented Nuclei (%) [1]: 16%
- Population Healthy Nuclei (%) [1]: 71%
- Population Hoechst High Intensity Objects (%) [1]: 4%
- Population Membrane Permeable-Phenotype (%) [1]: 1%
- Population Mitochondria Different-Phenotype (%) [1]: 5%
- Population Mitotic Cells (%) [1]: 70%
- Population Normal (%) [1]: 96%
- Population Pyknosed Nuclei (%) [1]: 11%
- Population Tubulin-Different-Phenotype (%) [1]: 24%
- Total Cell Count [1]: 150
- Population Apoptotic (%) [2]: 30%
- Population Fragmented Nuclei (%) [2]: 18%
- Population Healthy Nuclei (%) [2]: 46%
- Population Membrane Permeable-Phenotype (%) [2]: 9%
- Population Mitochondria Different-Phenotype (%) [2]: 0%
- Population Normal (%) [2]: 95%
- Population Pyknosed Nuclei (%) [2]: 34%
- Population Tubulin-Different-Phenotype (%) [2]: 48%
- Total Cell Count [2]: 121
- Population Apoptotic (%) [3]: 36%
- Population Fragmented Nuclei (%) [3]: 17%
- Population Healthy Nuclei (%) [3]: 63%
- Population Hoechst High Intensity Objects (%) [3]: 4%
- Population Membrane Permeable-Phenotype (%) [3]: 1%
- Population Mitochondria Different-Phenotype (%) [3]: 5%
- Population Mitotic Cells (%) [3]: 63%
- Population Normal (%) [3]: 95%
- Population Pyknosed Nuclei (%) [3]: 18%
- Population Tubulin-Different-Phenotype (%) [3]: 38%
- Total Cell Count [3]: 186
- Population Apoptotic (%) [4]: 45%
- Population Fragmented Nuclei (%) [4]: 20%
- Population Healthy Nuclei (%) [4]: 55%
- Population Hoechst High Intensity Objects (%) [4]: 1%
- Population Membrane Permeable-Phenotype (%) [4]: 6%
- Population Mitochondria Different-Phenotype (%) [4]: 4%
- Population Mitotic Cells (%) [4]: 54%
- Population Normal (%) [4]: 98%
- Population Pyknosed Nuclei (%) [4]: 24%
- Population Tubulin-Different-Phenotype (%) [4]: 56%
- Total Cell Count [4]: 138
- Population Apoptotic (%) [5]: 54%
- Population Fragmented Nuclei (%) [5]: 19%
- Population Healthy Nuclei (%) [5]: 72%
- Population Hoechst High Intensity Objects (%) [5]: 2%
- Population Membrane Permeable-Phenotype (%) [5]: 1%
- Population Mitochondria Different-Phenotype (%) [5]: 4%
- Population Mitotic Cells (%) [5]: 45%
- Population Normal (%) [5]: 97%
- Population Pyknosed Nuclei (%) [5]: 7%
- Population Tubulin-Different-Phenotype (%) [5]: 26%
- Total Cell Count [5]: 141
- Population Apoptotic (%) [6]: 15%
- Population Fragmented Nuclei (%) [6]: 23%
- Population Healthy Nuclei (%) [6]: 43%
- Population Hoechst High Intensity Objects (%) [6]: 3%
- Population Membrane Permeable-Phenotype (%) [6]: 5%
- Population Mitochondria Different-Phenotype (%) [6]: 5%
- Population Mitotic Cells (%) [6]: 84%
- Population Normal (%) [6]: 96%
- Population Pyknosed Nuclei (%) [6]: 32%
- Population Tubulin-Different-Phenotype (%) [6]: 54%
- Total Cell Count [6]: 126
- Population Apoptotic (%) [7]: 44%
- Population Fragmented Nuclei (%) [7]: 19%
- Population Healthy Nuclei (%) [7]: 64%
- Population Hoechst High Intensity Objects (%) [7]: 3%
- Population Membrane Permeable-Phenotype (%) [7]: 0%
- Population Mitochondria Different-Phenotype (%) [7]: 6%
- Population Mitotic Cells (%) [7]: 55%
- Population Normal (%) [7]: 96%
- Population Pyknosed Nuclei (%) [7]: 16%
- Population Tubulin-Different-Phenotype (%) [7]: 37%
- Total Cell Count [7]: 180
- Population Apoptotic (%) [8]: 53%
- Population Fragmented Nuclei (%) [8]: 25%
- Population Healthy Nuclei (%) [8]: 49%
- Population Hoechst High Intensity Objects (%) [8]: 5%
- Population Membrane Permeable-Phenotype (%) [8]: 1%
- Population Mitochondria Different-Phenotype (%) [8]: 7%
- Population Mitotic Cells (%) [8]: 46%
- Population Normal (%) [8]: 94%
- Population Pyknosed Nuclei (%) [8]: 25%
- Population Tubulin-Different-Phenotype (%) [8]: 60%
- Total Cell Count [8]: 134
- Population Apoptotic (%) [9]: 78%
- Population Fragmented Nuclei (%) [9]: 30%
- Population Healthy Nuclei (%) [9]: 59%
- Population Hoechst High Intensity Objects (%) [9]: 6%
- Population Membrane Permeable-Phenotype (%) [9]: 2%
- Population Mitochondria Different-Phenotype (%) [9]: 2%
- Population Mitotic Cells (%) [9]: 21%
- Population Normal (%) [9]: 93%
- Population Pyknosed Nuclei (%) [9]: 9%
- Population Tubulin-Different-Phenotype (%) [9]: 23%
- Total Cell Count [9]: 157
- Population Apoptotic (%) [10]: 34%
- Population Fragmented Nuclei (%) [10]: 32%
- Population Healthy Nuclei (%) [10]: 47%
- Population Hoechst High Intensity Objects (%) [10]: 2%
- Population Membrane Permeable-Phenotype (%) [10]: 14%
- Population Mitochondria Different-Phenotype (%) [10]: 6%
- Population Mitotic Cells (%) [10]: 65%
- Population Normal (%) [10]: 97%
- Population Pyknosed Nuclei (%) [10]: 20%
- Population Tubulin-Different-Phenotype (%) [10]: 68%
- Total Cell Count [10]: 132
- Population Apoptotic (%) [11]: 63%
- Population Fragmented Nuclei (%) [11]: 22%
- Population Healthy Nuclei (%) [11]: 66%
- Population Hoechst High Intensity Objects (%) [11]: 6%
- Population Membrane Permeable-Phenotype (%) [11]: 0%
- Population Mitochondria Different-Phenotype (%) [11]: 12%
- Population Mitotic Cells (%) [11]: 36%
- Population Normal (%) [11]: 93%
- Population Pyknosed Nuclei (%) [11]: 10%
- Population Tubulin-Different-Phenotype (%) [11]: 37%
- Total Cell Count [11]: 192
- Population Apoptotic (%) [12]: 62%
- Population Fragmented Nuclei (%) [12]: 30%
- Population Healthy Nuclei (%) [12]: 51%
- Population Hoechst High Intensity Objects (%) [12]: 1%
- Population Membrane Permeable-Phenotype (%) [12]: 5%
- Population Mitochondria Different-Phenotype (%) [12]: 14%
- Population Mitotic Cells (%) [12]: 37%
- Population Normal (%) [12]: 98%
- Population Pyknosed Nuclei (%) [12]: 18%
- Population Tubulin-Different-Phenotype (%) [12]: 64%
- Total Cell Count [12]: 135
